STAT1 activator = activators of IFN-gamma induced STAT1 signaling; activation (% of control), % at 5.5 µM; actives 2.6% (n = 200,000); NIH 3T3 STAT1-luciferase reporter, luminescence; 100% = IFN-gamma alone, no compound; AID 932;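 active = activation above the screen-wide mean activation plus 3 SD, cut at about 130% in these data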;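 also: raw ratio to IFN-gamma control signal so 100% means no change and 0% no light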
STAT1 inh = STAT1 signaling inhibition. NIH 3T3 STAT1-luciferase reporter, IFN-gamma, luminescence. inhibition, % at 5.5 µM. actives 0.35% (n = 200,000). AID 920;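 active = inhibition above a set limit, the mean inhibition across all tested compounds plus 3 SD, cut at about 34% in these data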;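 also: 0% = IFN-gamma with DMSO and 100% = IFN-gamma with 300 µM nifuroxazide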
NF-kB neuron act = raises NF-kB expression in human neuronal cells; fold change at 12.5 µM; NF-kB reporter expression; hits give high values; actives 1.6% (n = 190,000); in the data active = fold change above about 3.3
STAT3 act = activators of IL-6 induced STAT3 signaling. activation (% of control), % at 5.6 µM. U3A cells, IL-6 STAT3-luciferase reporter, luminescence; 100% = signal with IL-6 EC80 alone. actives 0.91% (n = 190,000). AID 871;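 active = activation above the screen-wide mean of compound activation plus 3 SD, cut at about 130% in these data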;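 also: 0% = background luminescence of wells with medium and substrate only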
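Material: STAT3-luciferase reporter U3A cells; Probe or stimulus: IL-6 (33 ng/mL); Incubation: compound pre-incubation 1 h before IL-6, then 6 h stimulation at 37 °C; Technique: luminescence from STAT3-driven luciferase reporter; Evaluation: % activation versus median of IL-6-stimulated wells; Controls: IL-6-only high control.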
STAT3 blocker = STAT3 signaling inhibition; U3A cells, IL-6 STAT3-luciferase reporter, luminescence; host cell line lacks STAT1; inhibition, % at 5.5 µM; actives 0.89% (n = 190,000); AID 862;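 active = inhibition above the mean inhibition across all screened compounds plus 3 SD, cut at about 44% in these data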;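 also: 0% = DMSO only wells and 100% = 100 µM nifuroxazide control wells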
APP 5'UTR act = APP 5'UTR luciferase reporter activation | SH-SY5Y APP 5'UTR luciferase reporter, luminescence; zero percent = DMSO vehicle wells | activation, % at 2 µM | actives 1% (n = 190,000) | AID 1276;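 active = activation above a set limit, based on mean plus 3 SD of controls, cut at about 140% in these data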
STAT1 act conf = confirmation of STAT1 signaling activators; shares compounds with STAT1 activator; NIH 3T3 STAT1-luciferase reporter, IFN-gamma potentiation, luminescence; 100% = IFN-gamma EC80 alone, no compound; activation (% of control), % at 5.7 µM; actives 97% (n = 1,200);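 active = activation above a set limit carried over from the earlier primary STAT1 screen, cut at about 140% in these data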;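 also: simple ratio to median IFN-gamma plus DMSO wells so 0% means no light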
NFkB act = NF-kappaB activation in STAT1 activator counter-screen; shares compounds with STAT1 activator; HEK293T NF-kB luciferase reporter, TNF-alpha stimulated, luminescence; 100% = TNF-alpha with vehicle only; activation (% of control), % at 5.7 µM; actives 43% (n = 1,200);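 active = activation above the mean of solvent-only control wells plus 3 SD, set per campaign, cut at about 130% in these data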;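 also: TNF-alpha given at a submaximal dose yielding about 80% of full reporter signal; values are well signal over median control so 100% means no change and 0% no light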
STAT3 act 2 = human STAT3 activation in STAT1 activator counter-screen. shares compounds with STAT1 activator. U3A cells STAT3-luciferase reporter, IL-6, luminescence; cells lack STAT1; 100 = IL-6 alone, no compound effect. activation (% of control), % at 5.7 µM. actives 46% (n = 1,200). AID 1316;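 active = activation above the solvent-only control well mean plus 3 SD, set per plate batch, cut at about 110% in these data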;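 also: 0% = no luminescence and 100% = median IL-6 plus DMSO wells; higher means more STAT3 reporter activation so hits are non-selective activators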
Active calls of the source: *; x = not tested or not shown. The list is not random: actives were taken first. Their share in the collection is about 4.9%.

SMILES | STAT1 activator | STAT1 inh | NF-kB neuron act | STAT3 act | STAT3 blocker | APP 5'UTR act | STAT1 act conf | NFkB act | STAT3 act 2
CCCOc1ccc([N+](=O)[O-])c(N)c1 | 95 | 5 | 1.1 | 99 | -1 | -1 | x | x | x
O=c1/c(=C\c2ccc3c(c2)OCO3)sc2n1CCCN=2 | 154* | -59 | 4.7* | 97 | 6 | 94 | 200* | 139* | 107
Cc1ccc(-c2ccc(C(=O)O)c(C)n2)cc1 | 103 | -3 | 1.2 | 100 | -1 | 15 | x | x | x
Fc1ccc(OCc2nc(-c3ccc(Br)o3)no2)c(F)c1 | 105 | -5 | 1.6 | 107 | -4 | 1 | x | x | x
NC(=O)c1ccccc1-c1nc(-c2ccccc2)no1 | 113 | -13 | 1.8 | 113 | -8 | 57 | x | x | x
c1ccc(OCc2cc(-c3ccccc3)no2)cc1 | 152* | -54 | 2 | 90 | 12 | 59 | 169* | 131 | 99
CC1CCN(C(=O)CNC(=O)c2cccc(OC(F)F)c2)CC1 | 100 | -2 | 1.4 | 107 | 3 | 15 | x | x | x
Oc1ccccc1/C=N/N1CCCCC1 | 115 | -16 | 1.2 | 93 | 8 | -4 | x | x | x
Cn1c(=NC(=O)c2ccccc2[N+](=O)[O-])sc2cc(S(C)(=O)=O)ccc21 | 177* | -86 | 1.3 | 107 | -8 | 178* | 249* | 117 | 108
COc1ccccc1Nc1nc(-c2cccs2)cs1 | 171* | -77 | 5.7* | 131 | -32 | 28 | 203* | 143* | 165*
Cc1ncsc1C(=O)Nc1nc2c(s1)CCCC2 | 154* | -59 | 3.2 | 87 | 18 | 101 | 175* | 124 | 105
C=CCNC(=S)NNC(=O)COc1ccc2cc(Br)ccc2c1 | 152* | -58 | 3.4* | 99 | 5 | 66 | 152* | 125 | 104
COc1cccc(NC(=O)Nc2ccc(C(C)(C)C)cc2)c1 | 151* | -57 | 4.3* | 103 | 4 | 120 | 178* | 129 | 110
COc1cc(NC(=O)CCCl)cc(-n2cnnn2)c1 | 91 | 10 | 1 | 98 | 2 | 2 | x | x | x
C#CCSc1nnc(-c2sc(-c3ccccc3)nc2C)n1C | 108 | -8 | 1.1 | 96 | 10 | 11 | x | x | x
N/C(=N\OC(=O)c1ccc(F)cc1)c1ccc(Br)cc1 | 128 | -33 | 2 | 87 | 19 | 52 | x | x | x
CN(/N=C/c1ccncc1)c1cnc2ccccc2n1 | 153* | -56 | 3.7* | 108 | -1 | 181* | 195* | 130 | 124*
Cc1cc(C)n2cc(COc3ccc4ccccc4c3)nc2n1 | 176* | -86 | 8* | 90 | 15 | 146* | 214* | 127 | 117*
Cc1nc2ccc(-c3nc4ccccc4o3)cc2[nH]1 | 195* | -104 | 7* | 72 | 36 | 143* | 232* | 121 | 98
CCNc1nc(NCC)n2c(SCC(=O)c3ccccc3F)nnc2n1 | 92 | 8 | 1.4 | 97 | 6 | -13 | x | x | x
COCC(=O)Nc1ccc(OC)c(Cl)c1 | 93 | 5 | 1 | 99 | 6 | -1 | x | x | x
COc1ccc(C(=O)NNC(=O)C2CCN(S(=O)(=O)c3ccc(C)cc3)CC2)cc1 | 90 | 11 | x | 93 | 14 | 1 | x | x | x

Screening results (PubChem)
